Results as given in ChEMBL document CHEMBL3352663, “Inhibition of group IVA cytosolic phospholipase A2 by thiazolyl ketones in vitro, ex vivo, and in vivo” (J Med Chem, 2014).
The source made the active and inactive calls. The rule behind the calls is not given here.

Legend:
[1] = target: T1, Cytosolic phospholipase A2 (Homo sapiens) (UniProt P47712); assay: Inhibition of human recombinant GIVA cPLA2 at 1 uM in vitro vesicle assay
T1 sequence (whole entry): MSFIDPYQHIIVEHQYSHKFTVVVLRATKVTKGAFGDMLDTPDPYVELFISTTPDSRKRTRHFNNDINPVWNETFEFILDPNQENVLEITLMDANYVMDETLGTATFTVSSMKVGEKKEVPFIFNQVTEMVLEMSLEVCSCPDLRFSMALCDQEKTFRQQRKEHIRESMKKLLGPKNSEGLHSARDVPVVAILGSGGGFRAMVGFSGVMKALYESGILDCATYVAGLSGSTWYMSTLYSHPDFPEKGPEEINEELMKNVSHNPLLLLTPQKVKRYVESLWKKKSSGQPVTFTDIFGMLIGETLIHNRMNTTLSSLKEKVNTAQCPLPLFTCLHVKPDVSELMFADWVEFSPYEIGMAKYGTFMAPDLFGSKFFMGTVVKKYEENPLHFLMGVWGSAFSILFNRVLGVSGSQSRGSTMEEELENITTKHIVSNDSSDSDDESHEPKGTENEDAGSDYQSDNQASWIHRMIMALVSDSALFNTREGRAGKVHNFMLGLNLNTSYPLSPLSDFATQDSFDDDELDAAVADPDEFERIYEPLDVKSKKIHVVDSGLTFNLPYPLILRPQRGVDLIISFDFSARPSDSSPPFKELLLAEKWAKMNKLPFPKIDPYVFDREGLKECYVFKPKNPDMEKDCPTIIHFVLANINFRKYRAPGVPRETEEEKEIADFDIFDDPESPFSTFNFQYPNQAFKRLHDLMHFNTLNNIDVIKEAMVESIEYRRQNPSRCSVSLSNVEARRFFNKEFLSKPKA
How it was run: (§1)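 Recombinant human GIVA cPLA2 was preincubated with 1% DMSO ± inhibitor (80 s at 37 °C, then 10 min at 25 °C). Sonicated vesicles of 1-palmitoyl-2-[14C]arachidonyl-PC (0.2 μM) were added and incubated 1 h at 37 °C. The reaction was stopped with chloroform/methanol. Single-point tests used 1 µM inhibitor; IC50 determinations used 0-3 µM.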

[2] = system: SW982; assay: Inhibition of IL-1beta-induced arachidonic acid release in human SW982 cells using [3H]AA at 10 uM by liquid scintillation counting; assay type: functional; settings: for inhibition at 10 µM: SW982, 4 h
How it was run: (§2)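 SW982 synovial sarcoma cells were serum-starved and labelled overnight with 3H-AA (0.4 µCi/mL) and 14C-OA (0.067 µCi/mL), then washed with PBS/fBSA. They were pretreated 1 h with inhibitor (10 µM single point, or 0-20 µM for IC50), then stimulated with IL-1β 10 ng/mL for 4 h. Released radioactivity was counted by scintillation relative to total incorporated label; DMSO served as vehicle; ≥3 independent experiments in triplicate.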

[3] = target: T1, Cytosolic phospholipase A2 (Homo sapiens); assay: Inhibition of human recombinant GIVA cPLA2 using 400 uM Triton X-100/97 uM PAPC/1.8 uM 14C-labeled PAPC/3uM PIP2 substrate mixedmicelles at 0.091 mole fraction
[4] = organism: Homo sapiens; assay: Inhibition of human recombinant GV sPLA2 using 400 uM Triton X-100/98.3 uM PAPC/1.7 uM 14C-labeled PAPC substrate mixedmicelles at 1 uM
[5] = system: SW982; assay: Inhibition of IL-1beta-induced arachidonic acid release in human SW982 cells using [3H]AA by liquid scintillation counting; assay type: functional, cell-based; how it was run: as §2
[6] = system: SW982; assay: Inhibition of IL-1beta-induced oleic acid release in human SW982 cells using [3H]OA at 10 uM by liquid scintillation counting; assay type: functional; settings: SW982, 4 h
[7] = target: T2, Cytosolic phospholipase A2 (Homo sapiens, UniProt P47712); assay: Inhibition of human recombinant GIVA cPLA2 in vitro vesicle assay; how it was run: as §1
T2 sequence (P47712 whole entry): T1 sequence (whole entry)

[8] = system: Mus musculus; assay: Antiinflammatory activity in DBA/1 mouse […] model assessed as reduction in articular cavity at 7.5 mg/kg, ip treatment started on day 21 after second […] measured on day 32; assay type: functional, organism-based; parameters: dose 7.5 mg/kg
How it was run: (§3)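 Prophylactic collagen-induced arthritis in male DBA/1 mice. Bovine type II collagen (2 mg/mL) was emulsified 1:1 in Freund's complete adjuvant and 0.1 mL injected at the tail base on day 0, with a booster on day 21. Daily ip dosing in DMSO at 2 mL/Kg began 1 h before the booster. Arthritis index was scored through day 41. Histology groups were killed at day 32 after […] of dosing; hind paws were scored blind (0-5) for infiltration, hyperplasia and damage.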

[9] = system: Mus musculus; assay: Antiinflammatory activity in DBA/1 mouse […] assessed as reduction in capillary and synovial hyperplasia at 7.5 mg/kg, ip treatment started on day 21 after […] measured on day 32; assay type: functional, organism-based; parameters: dose 7.5 mg/kg; how it was run: as §3
[10] = system: Mus musculus; assay: Reduction in PGE2 level in DBA/1 mouse plasma at 0.3 mg/kg, ip by EIA analysis relative to control; assay type: functional, organism-based; parameters: dose 0.3 mg/kg
How it was run: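 Plasma came from collagen-induced arthritic DBA/1 mice at termination, about 5 h after the last daily ip dose. Samples were diluted 1:1000-1:6000 in EIA buffer and incubated 18 h at 4 °C in a PGE2 EIA, read at OD550. Levels are expressed relative to DMSO-vehicle arthritic mice; n=10-11 per group, ±SD.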

[11] = system: Mus musculus; assay: Antiinflammatory activity in DBA/1 mouse […] model assessed as reduction in peripheral tissue inflammatory cell infiltration at 7.5 mg/kg, ip treatment started on day 21 after […] measured on day 32; assay type: functional, organism-based; parameters: dose 7.5 mg/kg; how it was run: as §3
[12] = target: T1, Cytosolic phospholipase A2 (Homo sapiens); assay: Inhibition of human recombinant GIVA cPLA2 using 400 uM Triton X-100/97 uM PAPC/1.8 uM 14C-labeled PAPC/3uM PIP2 substrate mixedmicelles
How it was run: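 Modified Dole assay of recombinant human GIVA cPLA2. Mixed micelles contained 400 µM Triton X-100, 97 µM PAPC, 1.8 µM 14C-PAPC and 3 µM PIP2 in 100 mM HEPES pH 7.5 with 90 µM CaCl2, 2 mM DTT and 0.1 mg/mL BSA. Percent inhibition was measured at 0.091 mole fraction inhibitor. XI(50) is the mole fraction giving 50% inhibition.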

[13] = system: SW982; assay: Inhibition of IL-1beta-induced oleic acid release in human SW982 cells using [3H]OA at 0 to 20 uM by liquid scintillation counting; assay type: functional, cell-based
[14] = Homo sapiens, SW982, 4 h, read-out: IC50

SMILES | inhibition [1] | inhibition at 10 µM [2] [%] | inhibition [3] [%] | inhibition [4] [%] | IC50 [5, 14] [µM] | inhibition at 10 µM [6] [%] | IC50 [7] | inhibition [8] | inhibition [9] | inhibition [10] | inhibition [11] | IC50 ([5]; sw982) | XI50 (mole fraction) [12] | inhibition [13] | inhibition [2]
CCCCCCCCc1ccc(OCC(=O)c2nc(CC(=O)OCC)cs2)cc1 | 25% | 71 | 64 | 50 | 5 | 20 | Not Active | – | – | – | – | – | – | – | –
CN(Cc1cnc2nc(N)nc(N)c2n1)c1ccc(C(=O)N[C@@H](CCC(=O)O)C(=O)O)cc1 | – | – | – | – | – | – | – | inactive | inactive | Active | inactive | – | – | – | –
O=C(COc1ccccc1)c1nccs1 | 26% | 12 | 40 | 0 | – | 20 | Not Active | – | – | – | – | Not Active | – | – | –
O=C(COc1ccc(-c2ccccc2)cc1)c1nccs1 | 26% | 73 | 80 | 41 | 2.8 | 25 | Not Active | – | – | – | – | – | – | – | –
CCCCCCCCc1ccc(OCC(=O)c2nccs2)cc1 | 43% | > 90 | > 90 | 46 | 3.6 | – | – | – | – | – | – | – | 0.02 | inactive | –
CCCCCCCCCCCCOCC(=O)c1nc(CC(=O)OCC)cs1 | inactive | – | 49 | 55 | – | – | – | – | – | – | – | – | – | inactive | inactive
CCCCCCCCCCCCOCC(=O)c1nc(C(=O)OCC)cs1 | 21% | 9 | 48 | 48 | – | – | Not Active | – | – | – | – | Not Active | – | inactive | –
CCCCCCCCc1ccc(OCC(=O)c2nc3ccccc3s2)cc1 | inactive | 71 | > 90 | 55 | 5.3 | 35 | – | – | – | – | – | – | 0.06 | – | –
O=C(COc1ccc(F)cc1)c1nccs1 | 7% | – | 58 | 4 | – | 25 | Not Active | – | – | – | – | – | – | – | inactive
